# Target: T1, OR2J2 (Homo sapiens) (UniProt O76002)
# T1 sequence (whole entry): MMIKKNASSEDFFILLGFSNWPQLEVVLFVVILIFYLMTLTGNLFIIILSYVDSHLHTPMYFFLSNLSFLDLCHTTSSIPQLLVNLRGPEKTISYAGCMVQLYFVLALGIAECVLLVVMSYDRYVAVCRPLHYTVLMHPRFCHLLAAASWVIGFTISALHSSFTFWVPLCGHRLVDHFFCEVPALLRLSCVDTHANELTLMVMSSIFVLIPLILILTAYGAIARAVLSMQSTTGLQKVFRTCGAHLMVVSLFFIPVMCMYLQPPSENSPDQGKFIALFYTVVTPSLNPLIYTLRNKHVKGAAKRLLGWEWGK
# Conditions: stereoisomer not certain
# How it was run: (§1)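 Assay methods differ from source to source, frequently being transient luciferase assays in mammalian cell lines. For each receptor–molecule pair, the label responsive (active) applies when the original authors judged the measured signal statistically different from baseline, and non-responsive (inactive) applies otherwise.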
row,Compound,odorant receptor agonist call
1,CCCCCCC(=O)[O-].[H+],inactive
2,CCCCCCCC(C)=O,inactive
3,CCCCCCCCCC(=O)[O-].[H+],inactive
4,CCCCCOC(=O)CCCCC,inactive
5,CC12CCC(CC1=O)C2(C)C (stereo unspecified),inactive
6,CCCCCCCCS,inactive
7,C=CCOC(=O)CCCCCC,inactive
8,CCCCCO,inactive
9,CCCCCCOC(C)=O,inactive
10,CCOC(=O)C(C)C,inactive
11,CCCCCCCCCS,inactive
12,CCCCC(=O)O,inactive
13,CCCCCCCCCO,active
14,CC(C)=CCCC(C)CCO (stereo unspecified),inactive
15,CCCCCCCC(=O)[O-].[H+],inactive
16,CCCCCC=O,inactive
17,CCCCCCO,inactive
18,CC(=O)Oc1ccccc1,inactive
19,CCCC(C)=O,inactive
20,CCCCCCCCC(=O)O,inactive
21,CCC(C(=O)O)c1ccccc1 (stereo unspecified),inactive
22,CCCCCCCCO,active
23,CC(C)=CCCC(C)=CCO,inactive
24,CCC(=O)O,inactive

# Target: T2, OR2L13 (Homo sapiens) (UniProt Q8N349)
# T2 sequence (whole entry): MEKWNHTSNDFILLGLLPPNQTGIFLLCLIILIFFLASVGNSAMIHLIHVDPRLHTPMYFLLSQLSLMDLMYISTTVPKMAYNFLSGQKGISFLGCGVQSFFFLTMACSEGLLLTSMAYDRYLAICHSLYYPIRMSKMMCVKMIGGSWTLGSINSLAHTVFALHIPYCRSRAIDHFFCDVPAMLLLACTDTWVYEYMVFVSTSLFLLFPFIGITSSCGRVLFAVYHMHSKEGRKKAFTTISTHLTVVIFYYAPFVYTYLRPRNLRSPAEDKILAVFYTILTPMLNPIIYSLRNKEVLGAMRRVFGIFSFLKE
# Conditions: stereoisomer not certain
# How it was run: as §1
row,Compound,odorant receptor agonist call
1,CC(C=O)Cc1ccc(C(C)(C)C)cc1 (stereo unspecified),inactive
2,CCCCCCC(=O)[O-].[H+],inactive
3,CCCCCCCCCCCCCCCCCC(=O)OC,inactive
4,CCCCCCCC(=O)OC,inactive
5,CCCCCCCCCCCCCCCC(=O)OC,inactive
6,CCCCCCCCCCCCO,active
7,Cc1ccc(C(C)C)cc1,inactive
8,CCCCCCCCCCCC(=O)OCC,inactive
9,CCCCCCCCCCCCCCCC(=O)[O-].[H+],inactive
10,CCCCCCCCCCCCCCCCCC(=O)[O-].[H+],inactive
11,CCCCCCCCO,inactive
12,CC(C)=CCCC(C)=CCO,inactive
13,CCCCCCCCCCCCCC(=O)OCC,inactive
14,CCC(=O)O,inactive
15,CCCO,inactive
16,CCCCCCCCCCCCCC(=O)OC,inactive

# Target: T3, OR2M3 (Homo sapiens) (UniProt Q8NG83)
# T3 sequence (whole entry): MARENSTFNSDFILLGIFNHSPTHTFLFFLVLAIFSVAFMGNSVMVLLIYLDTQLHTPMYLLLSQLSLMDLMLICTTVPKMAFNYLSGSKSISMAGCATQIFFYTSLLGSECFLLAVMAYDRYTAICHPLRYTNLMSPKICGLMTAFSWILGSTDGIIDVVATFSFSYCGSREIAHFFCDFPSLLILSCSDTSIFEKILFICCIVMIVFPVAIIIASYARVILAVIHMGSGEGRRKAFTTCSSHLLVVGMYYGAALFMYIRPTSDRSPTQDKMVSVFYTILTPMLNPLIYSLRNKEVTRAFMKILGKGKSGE
# Conditions: stereoisomer not certain
# How it was run: as §1
row,Compound,odorant receptor agonist call
1,CCCCCCCC(C)=O,inactive
2,CCCCCCCCCC(=O)[O-].[H+],inactive
3,CCCCCCOC(C)=O,inactive
4,CCOC(=O)C(C)C,inactive
5,CCCCC(=O)O,inactive
6,CCCCCCCCCO,inactive
7,CCCCCCCC(=O)[O-].[H+],inactive
8,CCCCCC=O,inactive
9,CCCCCCO,inactive
10,CC(C)=CCCC(C)=CCO,inactive
11,CCC(=O)O,inactive

# Reference: the M2OR odorant receptor database
